Data set [1] concerns MDM2-Luc exon-skipping reporter. The data set is described as follows: MDM2-Luc triple exon-skipping luciferase reporter assay. It counts as cell-based. In outline:
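Stable cell line expressing the triple exon-skipping luciferase construct. Exon skipping induced by SF3B1-targeted splicing modulators switches on luciferase, so luminescence is the read-out. The assay was used to screen a library of 830 known drugs and 4359 bioactive compounds.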

In the next data set the target is CLK2 (Homo sapiens, UniProt P49760). The data set is described as follows: CLK2 biochemical enzyme inhibition. The following applies: 20 versus its enantiomer 21.
The target of the next data set is CLK1 (Homo sapiens, UniProt P49759). As to the kind of experiment: CLK1 biochemical enzyme inhibition. Particulars: screened for CLK1 activity, data not shown.
Another data set is described as follows: Solubility. The data set is classed as physicochemical. The following applies: data not shown.
The target of a further data set is CDK4 (Homo sapiens, UniProt P11802). The data set is described as follows: CDK4 biochemical enzyme inhibition. Particulars: read-out: CDK4 IC50.
The next data set deals with T1, Flt3 (Homo sapiens, UniProt P36888).
T1 sequence (P36888 27-993): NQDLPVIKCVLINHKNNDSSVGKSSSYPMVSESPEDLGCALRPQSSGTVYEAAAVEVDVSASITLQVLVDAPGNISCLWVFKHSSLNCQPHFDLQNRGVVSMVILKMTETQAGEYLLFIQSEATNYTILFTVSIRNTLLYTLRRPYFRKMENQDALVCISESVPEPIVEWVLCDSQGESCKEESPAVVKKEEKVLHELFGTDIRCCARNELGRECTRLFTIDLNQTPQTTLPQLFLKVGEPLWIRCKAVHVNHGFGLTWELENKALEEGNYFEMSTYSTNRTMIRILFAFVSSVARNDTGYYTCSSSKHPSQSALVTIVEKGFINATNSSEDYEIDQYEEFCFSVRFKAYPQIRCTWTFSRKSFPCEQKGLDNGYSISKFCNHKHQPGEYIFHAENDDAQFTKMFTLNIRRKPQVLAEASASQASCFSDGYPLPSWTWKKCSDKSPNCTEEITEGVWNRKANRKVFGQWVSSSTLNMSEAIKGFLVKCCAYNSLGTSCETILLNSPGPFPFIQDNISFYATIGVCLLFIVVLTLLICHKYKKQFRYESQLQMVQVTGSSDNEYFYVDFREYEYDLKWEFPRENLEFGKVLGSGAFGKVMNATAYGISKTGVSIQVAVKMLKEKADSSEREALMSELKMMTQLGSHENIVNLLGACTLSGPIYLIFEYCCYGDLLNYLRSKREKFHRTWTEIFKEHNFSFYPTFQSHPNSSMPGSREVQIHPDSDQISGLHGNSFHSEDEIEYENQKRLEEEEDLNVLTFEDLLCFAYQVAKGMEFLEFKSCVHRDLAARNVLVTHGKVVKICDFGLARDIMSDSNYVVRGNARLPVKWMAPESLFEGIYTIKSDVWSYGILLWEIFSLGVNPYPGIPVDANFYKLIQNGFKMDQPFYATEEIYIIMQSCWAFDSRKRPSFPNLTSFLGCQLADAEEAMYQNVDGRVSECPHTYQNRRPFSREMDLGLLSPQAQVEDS
As to the kind of experiment: Kinase profiling screen, Flt3. The data set is classed as biochemical. Particulars: 1 μM, in duplicate.

The next data set addresses Src(1-530) (Homo sapiens, UniProt P12931). As to the kind of experiment: Kinase profiling screen, Src. Particulars: 1 μM, in duplicate. It counts as biochemical.
In another data set the target is Plk1 (Homo sapiens, UniProt P53350). The data set is described as follows: Kinase profiling screen, Plk1. The following applies: 1 μM, in duplicate. It counts as biochemical.

The source of these data is PMC5295499 (Bioorganic & medicinal chemistry letters, 2016).

“Also recorded” adds a separate entry of the source.

Src(1-530), sequence (P12931 1-530): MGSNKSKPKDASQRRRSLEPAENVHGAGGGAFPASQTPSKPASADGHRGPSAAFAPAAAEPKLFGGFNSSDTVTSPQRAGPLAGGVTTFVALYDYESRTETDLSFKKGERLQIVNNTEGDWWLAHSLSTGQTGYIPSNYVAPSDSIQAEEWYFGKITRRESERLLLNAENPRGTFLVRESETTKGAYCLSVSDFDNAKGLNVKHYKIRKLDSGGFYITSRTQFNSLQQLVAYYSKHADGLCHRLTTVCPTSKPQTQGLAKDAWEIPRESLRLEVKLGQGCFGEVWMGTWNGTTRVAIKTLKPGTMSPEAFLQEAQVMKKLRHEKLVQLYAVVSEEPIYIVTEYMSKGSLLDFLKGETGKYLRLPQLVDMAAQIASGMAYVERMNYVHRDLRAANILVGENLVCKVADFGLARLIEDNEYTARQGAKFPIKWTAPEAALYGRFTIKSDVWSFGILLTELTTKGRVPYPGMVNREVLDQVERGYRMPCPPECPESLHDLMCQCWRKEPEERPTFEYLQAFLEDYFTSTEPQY
Plk1, sequence (P53350 whole entry): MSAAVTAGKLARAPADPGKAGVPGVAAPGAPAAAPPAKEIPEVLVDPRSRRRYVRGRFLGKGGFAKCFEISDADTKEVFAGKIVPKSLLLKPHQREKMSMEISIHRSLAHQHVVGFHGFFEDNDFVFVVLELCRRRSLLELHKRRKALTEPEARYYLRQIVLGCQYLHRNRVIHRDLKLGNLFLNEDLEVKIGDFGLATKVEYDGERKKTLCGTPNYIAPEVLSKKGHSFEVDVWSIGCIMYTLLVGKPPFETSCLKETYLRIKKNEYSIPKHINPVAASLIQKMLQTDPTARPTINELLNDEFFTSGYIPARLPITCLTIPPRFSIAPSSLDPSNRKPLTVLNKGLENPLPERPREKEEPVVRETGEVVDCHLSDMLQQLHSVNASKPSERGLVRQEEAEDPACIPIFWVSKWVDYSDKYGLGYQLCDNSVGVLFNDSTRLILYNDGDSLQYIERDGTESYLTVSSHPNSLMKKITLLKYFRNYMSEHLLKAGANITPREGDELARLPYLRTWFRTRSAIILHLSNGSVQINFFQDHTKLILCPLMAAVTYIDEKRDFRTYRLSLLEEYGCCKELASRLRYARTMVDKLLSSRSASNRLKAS
CLK1, sequence (P49759 whole entry): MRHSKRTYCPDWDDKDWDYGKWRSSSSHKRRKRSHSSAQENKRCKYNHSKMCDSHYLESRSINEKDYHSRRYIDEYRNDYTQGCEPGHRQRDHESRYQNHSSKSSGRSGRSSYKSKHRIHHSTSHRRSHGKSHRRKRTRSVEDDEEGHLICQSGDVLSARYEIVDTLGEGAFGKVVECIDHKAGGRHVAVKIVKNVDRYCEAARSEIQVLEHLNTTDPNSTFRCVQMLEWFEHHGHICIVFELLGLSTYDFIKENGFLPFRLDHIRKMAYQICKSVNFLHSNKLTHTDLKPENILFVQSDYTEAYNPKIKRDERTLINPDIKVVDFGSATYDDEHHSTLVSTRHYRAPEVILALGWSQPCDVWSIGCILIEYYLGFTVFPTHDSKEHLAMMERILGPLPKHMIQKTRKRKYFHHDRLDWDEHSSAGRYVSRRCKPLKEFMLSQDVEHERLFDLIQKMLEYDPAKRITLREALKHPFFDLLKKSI
CLK2, sequence (P49760 whole entry): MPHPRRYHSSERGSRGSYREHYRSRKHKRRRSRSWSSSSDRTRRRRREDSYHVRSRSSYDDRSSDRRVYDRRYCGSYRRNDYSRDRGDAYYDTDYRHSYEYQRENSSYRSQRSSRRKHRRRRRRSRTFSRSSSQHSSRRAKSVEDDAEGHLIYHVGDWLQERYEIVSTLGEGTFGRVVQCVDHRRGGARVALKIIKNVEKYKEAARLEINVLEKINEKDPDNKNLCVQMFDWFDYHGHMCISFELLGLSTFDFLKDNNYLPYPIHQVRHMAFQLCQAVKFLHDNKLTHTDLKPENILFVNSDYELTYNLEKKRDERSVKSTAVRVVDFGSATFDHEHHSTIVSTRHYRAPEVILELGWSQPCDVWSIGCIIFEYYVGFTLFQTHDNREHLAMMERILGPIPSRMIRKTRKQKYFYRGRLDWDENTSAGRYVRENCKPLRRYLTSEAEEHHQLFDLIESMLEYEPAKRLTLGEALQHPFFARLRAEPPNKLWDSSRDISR
CDK4, sequence (P11802 whole entry): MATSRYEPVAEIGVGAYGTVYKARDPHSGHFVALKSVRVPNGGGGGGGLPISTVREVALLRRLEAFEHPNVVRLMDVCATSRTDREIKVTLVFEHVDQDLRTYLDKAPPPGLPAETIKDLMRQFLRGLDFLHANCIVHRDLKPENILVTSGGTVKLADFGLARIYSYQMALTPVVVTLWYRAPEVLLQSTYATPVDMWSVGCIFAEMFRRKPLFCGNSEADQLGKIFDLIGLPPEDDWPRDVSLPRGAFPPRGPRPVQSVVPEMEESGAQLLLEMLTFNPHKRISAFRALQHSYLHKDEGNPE
CDK4, sequence (P30281 whole entry partner): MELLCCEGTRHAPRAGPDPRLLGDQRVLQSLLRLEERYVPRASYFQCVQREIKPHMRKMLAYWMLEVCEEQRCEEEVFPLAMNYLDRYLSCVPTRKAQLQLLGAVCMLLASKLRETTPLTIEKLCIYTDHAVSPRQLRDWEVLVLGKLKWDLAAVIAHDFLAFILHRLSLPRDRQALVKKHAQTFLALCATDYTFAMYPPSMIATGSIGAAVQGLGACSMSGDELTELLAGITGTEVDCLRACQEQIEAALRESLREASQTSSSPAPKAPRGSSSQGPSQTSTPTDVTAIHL

In the case of `COC(=O)c1c(/C(C#N)=C\N)c2ccc(Cl)c(Cl)c2n1C` [KH-CB19, reference compound], the “activity in the MDM2-Luc assay” value in data set [1] is reported as “modest activity; also recorded: barely passes the minimal hit criteria”.

For `CC(C)n1cnc2c(Nc3cc(N)cc(Cl)c3)nc(N[C@H]3CCCC[C@@H]3N)nc21` [Compound 20], the “potency difference between enantiomers for CLK2” value on CLK2 is listed as > 10 fold.

Turning to `COCCNc1nc(Nc2cccc(Cl)c2)c2ncn(C(C)C)c2n1` [Compound 13], in data set [1], the “activity in the MDM2-Luc assay” value is reported as “dramatically reduced activity”. The “activity in the CLK assay” value on CLK1 was “active”. For the same compound, the “solubility” value in the data set “Solubility” is reported as “very poor solubility”.

Turning to `CC(C)n1ccc2c(Nc3cccc(Cl)c3)nc(N[C@H]3CCCC[C@H]3N)nc21` [Compound 11], the “activity in the MDM2-Luc assay at 10 μM” value in data set [1] is reported as “completely abrogated all activity”.

Take `CC(C)n1cnc2c(Nc3cccc(Cl)c3)nc(N[C@H]3CCCC[C@H]3N)nc21` [Compound 10]: in data set [1], the “activity in the MDM2-Luc assay” value is listed as “strong luciferase response”.

In general, IC50 refers to the midpoint of a concentration-inhibition curve. For the compound `CC(=O)Nc1cc(Cl)cc(Nc2nc(N[C@@H]3CCCC[C@@H]3N)nc3c2ncn3C(C)C)c1` [Compound 18], at CDK4, the IC50 came to 611 nM.

On to `COc1ccc2c(C)nc(Nc3nc(C)c(C)c(O)n3)nc2c1` [Madrasin, reference compound], for which the “activity in the MDM2-Luc assay at 10 μM” value in data set [1] was “neither compound showed significant activity”.

Regarding `CC(=O)Nc1cc(Cl)cc(Nc2nc(N[C@@H]3CCCC[C@@H]3N)nc3c2ncn3C(C)C)c1` [Compound 15], in data set [1], the “activity in the MDM2-Luc assay” value was “strong MDM2-Luc activity; also recorded: strong luciferase response”.

Consider `CCn1cnc2c(Nc3cccc(Cl)c3)nc(N[C@@H]3CCCC[C@@H]3NC(C)=O)nc21` [Compound 12], for which the “activity in the MDM2-Luc assay at 10 μM” value in data set [1] is reported as “completely abrogated all activity”.

As for `CC(C)n1cnc2c(Nc3cc(N)cc(Cl)c3)nc(N[C@@H]3CCCC[C@@H]3N)nc21` [Compound 14], in data set [1], the “activity in the MDM2-Luc assay” value was “strong MDM2-Luc activity; also recorded: strong luciferase response”. The “off-target activity against Flt3” value at Flt3 was “off-target activity”. The “off-target activity against Src(1-530)” value at Src(1-530) is on record as “off-target activity”. Moreover, on Plk1, the “off-target activity against Plk1” value is on record as “off-target activity”.

With `CC(C)n1cnc2c(Nc3cccc(Cl)c3)nc(N[C@@H]3CCCC[C@@H]3N)nc21` [Compound 9], the “activity in the MDM2-Luc assay” value in data set [1] is given as “strong luciferase response”. Besides, the “off-target activity against Flt3” value on Flt3 was “some significant off-target activity”. Also, the “off-target activity against Src(1-530)” value on Src(1-530) is listed as “some significant off-target activity”.
